Measurements taken from ChEMBL document CHEMBL3997810, “A Novel Potent Anticancer Compound Optimized from a Natural Oridonin Scaffold Induces Apoptosis and Cell Cycle Arrest through the Mitochondrial Pathway” (J Med Chem, 2017).
The source made the active and inactive calls. The rule behind the calls is not given here.

Assays:
[1] = Selectivity ratio of IC50 for human KB/CP4 cells to IC50 for human KB-3-1 cells
[2] = Antiproliferative activity against human BEL7404/CP20 cells after 48 hrs by MTT assay; type: functional, cell-based; conditions: BEL7404/CP20, 48 h
Method in brief: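 Colorimetric MTT assay. KB-3-1, NCI-H460 and Bel-7404 cells were seeded at 4000 cells/well; resistant KB/CP4, NCI-H460/MX20 and Bel-7404/CP20 were seeded at 7000 cells/well. Cells were pre-incubated 24 h at 37 °C, 5% CO2, then exposed to a compound concentration series for 48 h with DMSO ≤0.25%. Absorbance read at 570 nm. Quadruplicate wells, three repeats; means ± SD.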

MCF7 [3] = experiment: Induction of apoptosis in human MCF7 cells assessed as early apoptotic cells at 0.25 uM after 24 hrs by Annexin-V FITC/propidium iodide staining based flow cytometry (reference value: 2.65%); type: functional
MCF7 [4] = experiment: Cell cycle arrest in human MCF7 cells assessed as accumulation at G2/M phase at 0.5 uM after 48 hrs by propidium iodide staining based flow cytometry (reference value: 13.05%); type: functional
Method in brief: (§1)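 MCF-7 cells, 5 × 10^4 per well, seeded overnight, then exposed to 0.125–1 μM compound, or DMSO, for 48 h. Ethanol-fixed (70%, −20 °C, 12 h) and stained with PI/RNase at 37 °C for 30 min. Phase distribution determined by flow cytometry.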

MCF7 [5] = experiment: Downregulation of CyclinB protein expression in human MCF7 cells after 48 hrs by Western blot method; type: functional, cell-based
Method in brief: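 MCF-7 cells exposed to 0–1 μM compound for 48 h, then lysed on ice. Lysate (20 μg protein) run on 8–12% SDS-PAGE and transferred to PVDF. Probed overnight at 4 °C with primary antibodies, then fluorescent secondaries. Band densities normalized to β-actin. Mean ± SD of three independent experiments.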

MCF7 [6] = experiment: Cell cycle arrest in human MCF7 cells assessed as accumulation at G2/M phase at 0.25 uM after 48 hrs by propidium iodide staining based flow cytometry (reference value: 13.05%); type: functional
Method in brief: as §1

MCF7 [7] = experiment: Inhibition of colony formation in human MCF7 cells incubated for 24 hrs measured after 10 days by crystal violet staining based microscopic method; type: functional, cell-based
Method in brief: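 MCF-7 cells were plated at 3 × 10^2 per well and left overnight, then exposed to 0, 75, 150 or 300 nM (DMSO vehicle) for 24 h. Medium was removed and cells grew a further 10 days. Colonies were fixed in methanol for 15 min, stained with 0.1% crystal violet for 15 min and counted; a colony was >50 cells. At least three independent experiments, mean ± SD.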

MCF7 [8] = experiment: Antitumor activity against human MCF7 cells xenografted in Balb/c nude mouse assessed as tumor growth inhibition at 20 mg/kg/day, iv for 4 weeks relative to control; type: functional; conditions: 672 h, read-out: TGI
Method in brief: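 Six-week-old male BALB/c nude mice received 1 × 10^6 MCF-7 cells subcutaneously in the right flank. After 7 d of tumor growth, mice were randomized into groups of six. Dosing was 20 mg/kg iv once daily for 28 days in 10% DMF/2% poloxamer/88% saline. Tumor volume (L × W²/2) and body weight were recorded every 2 days. Inhibition = (1 − mean treated/control tumor weight) × 100%.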

MCF7 [9] = experiment: Antiproliferative activity against human MCF7 cells after 72 hrs by MTT assay; type: functional, cell-based; conditions: MCF7, 72 h
Method in brief: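 MGC-803 and MCF-7 cells grown in DMEM (MCF-7 with 1× NEAA); Bel-7402 and K562 grown in RPMI 1640; all media with 10% FBS. Cells seeded at 3500/well, pre-incubated 24 h, then exposed to compounds in fresh medium (DMSO ≤0.25%) for 72 h at 37 °C. MTT read-out at 570 nm. Quadruplicate wells, repeated three times; means ± SD (n = 3).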

Bel-7402 [10] = experiment: Cell cycle arrest in human Bel7402 cells assessed as accumulation at G1 phase at 0.5 uM after 48 hrs by propidium iodide staining based flow cytometry (reference value: 34.61%); type: functional
MCF7 [11] = experiment: Cell cycle arrest in human MCF7 cells assessed as accumulation at G2/M phase at 1 uM after 48 hrs by propidium iodide staining based flow cytometry (reference value: 13.05%); type: functional
Method in brief: as §1

Bel-7402 [12] = experiment: Cell cycle arrest in human Bel7402 cells assessed as accumulation at G2/M phase at 0.5 uM after 48 hrs by propidium iodide staining based flow cytometry (reference value: 56.61%); type: functional
Bel-7402 [13] = experiment: Cell cycle arrest in human Bel7402 cells assessed as accumulation at S phase at 0.5 uM after 48 hrs by propidium iodide staining based flow cytometry (reference value: 8.78%); type: functional
[14] = Permeability from basolateral to apical side in human Caco2 cells at 100 uM after 5 mins by HPLC method; type: ADME, cell-based; conditions: caco-2, 5 min
Bel-7402 [15] = experiment: Cell cycle arrest in human Bel7402 cells assessed as accumulation at G2/M phase at 4 uM after 48 hrs by propidium iodide staining based flow cytometry (reference value: 56.61%); type: functional
Bel-7402 [16] = experiment: Cell cycle arrest in human Bel7402 cells assessed as accumulation at G1 phase at 4 uM after 48 hrs by propidium iodide staining based flow cytometry (reference value: 34.61%); type: functional
MCF7 [17] = experiment: Induction of mitochondrial membrane potential depolarization in human MCF7 cells after 36 hrs by JC1 staining based fluorescence microscopic method; type: functional, cell-based
Method in brief: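 MCF-7 cells were treated with 0, 0.25, 0.5 or 1 μM for 36 h and loaded with 10 μg/mL JC-1 for 30 min at 37 °C, then washed in PBS. Monomers were read at ex 490/em 535 nm and aggregates at ex 525/em 600 nm, by plate reader or fluorescence microscopy. The red/green ratio came from 10,000 cells per group, in triplicate, mean ± SD.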

MCF7 [18] = experiment: Cell cycle arrest in human MCF7 cells assessed as accumulation at G1 phase at 1 uM after 48 hrs by propidium iodide staining based flow cytometry (reference value: 49.77%); type: functional
Method in brief: as §1

MCF7 [19] = experiment: Cytotoxicity against human MCF7 cells at 10 to 50 uM after 24 hrs by LDH assay; type: functional, cell-based
Method in brief: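 Membrane integrity assay on MCF-7 and Bel-7402 cells seeded at ~5 × 10^3 per well for 24 h, then given compounds at 10, 20 or 50 μM. Culture medium collected and assayed with CytoTox-ONE LDH reagent for 10 min, followed by stop solution. Fluorescence read at Ex 560/Em 590 nm. Expressed as percentage of unstimulated cells.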

Bel-7402 [20] = experiment: Cell cycle arrest in human Bel7402 cells assessed as accumulation at G1 phase at 1 uM after 48 hrs by propidium iodide staining based flow cytometry (reference value: 34.61%); type: functional
Bel-7402 [21] = experiment: Cell cycle arrest in human Bel7402 cells assessed as accumulation at G2/M phase at 1 uM after 48 hrs by propidium iodide staining based flow cytometry (reference value: 56.61%); type: functional
MCF7 [22] = experiment: Cell cycle arrest in human MCF7 cells assessed as accumulation at G1 phase at 0.5 uM after 48 hrs by propidium iodide staining based flow cytometry (reference value: 49.77%); type: functional
Method in brief: as §1

IC50 (MCF7 [9]): 80 nM
permeability [14]: Permeable
SMILES: C=C1C(=O)[C@]23[C@H](OC(=O)/C=C/c4ccccc4)[C@H]1CC[C@H]2[C@]12C=CCC(C)(C)[C@H]1[C@H](O)[C@]3(O)OC2
Ratio IC50 [1]: <1
IC50 [2]: 4730 nM
Activity (MCF7 [3]): 8.29%
Activity (MCF7 [4]): 24.23%
Activity (MCF7 [5]): Dose-dependent effect
Activity (MCF7 [6]): 16.73%
inhibition (MCF7 [7]): Dose-dependent effect
inhibition in vivo at 20 mg/kg/day (MCF7 [8]): 69.8%
Activity (Bel-7402 [10]): 34.56%
Activity (MCF7 [11]): 34.23%
Activity (Bel-7402 [12]): 57.83%
Activity (Bel-7402 [13]): 7.61%
Activity (Bel-7402 [15]): 63.11%
Activity (Bel-7402 [16]): 27.44%
Activity (MCF7 [17]): Dose-dependent effect
Activity (MCF7 [18]): 35.75%
Activity (MCF7 [19]): inactive
Activity (Bel-7402 [20]): 32.12%
Activity (Bel-7402 [21]): 59.37%
Activity (MCF7 [22]): 43.87%
